Measurements as given in ChEMBL document CHEMBL1150367, “High specific activity tritium-labeled N-(2-methoxybenzyl)-2,5-dimethoxy-4-iodophenethylamine (INBMeO): a high-affinity 5-HT2A receptor-selective agonist radioligand” (Bioorg Med Chem, 2008).

Key:
[1] = biological target: 5-hydroxytryptamine receptor 2C (Homo sapiens, UniProt P28335); assay: Binding affinity to 5HT2C receptor
[2] = biological target: 5-hydroxytryptamine receptor 6 (Homo sapiens, UniProt P50406); assay: Binding affinity to 5HT6 receptor
Sequence of 5-hydroxytryptamine receptor 6 (P50406 whole entry): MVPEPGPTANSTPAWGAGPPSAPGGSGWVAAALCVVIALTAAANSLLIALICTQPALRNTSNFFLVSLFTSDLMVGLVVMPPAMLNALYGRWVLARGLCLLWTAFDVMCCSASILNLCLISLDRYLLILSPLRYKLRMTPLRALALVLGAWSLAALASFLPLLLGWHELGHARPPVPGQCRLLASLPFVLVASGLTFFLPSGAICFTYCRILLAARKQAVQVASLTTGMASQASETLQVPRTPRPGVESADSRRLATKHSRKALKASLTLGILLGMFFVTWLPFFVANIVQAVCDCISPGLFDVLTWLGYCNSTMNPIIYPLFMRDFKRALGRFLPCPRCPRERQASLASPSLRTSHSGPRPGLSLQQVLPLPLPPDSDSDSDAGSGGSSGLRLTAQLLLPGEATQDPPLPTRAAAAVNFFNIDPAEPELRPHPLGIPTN

Mu-type opioid receptor = Mu-type opioid receptor (Homo sapiens, UniProt P35372); assay: Binding affinity to mu opioid receptor
Histamine H1 receptor = Histamine H1 receptor (Homo sapiens, UniProt P35367); assay: Binding affinity to histamine H1 receptor
[3] = biological target: 5-hydroxytryptamine receptor 2B (Homo sapiens, UniProt P41595); assay: Binding affinity to 5HT2B receptor
[4] = biological target: Kappa-type opioid receptor (Homo sapiens, UniProt P41145); assay: Binding affinity to kappa opioid receptor
[5] = biological target: 5-hydroxytryptamine receptor 1A (Homo sapiens, UniProt P08908); assay: Binding affinity to 5HT1A receptor
Sequence of 5-hydroxytryptamine receptor 1A (P08908 whole entry): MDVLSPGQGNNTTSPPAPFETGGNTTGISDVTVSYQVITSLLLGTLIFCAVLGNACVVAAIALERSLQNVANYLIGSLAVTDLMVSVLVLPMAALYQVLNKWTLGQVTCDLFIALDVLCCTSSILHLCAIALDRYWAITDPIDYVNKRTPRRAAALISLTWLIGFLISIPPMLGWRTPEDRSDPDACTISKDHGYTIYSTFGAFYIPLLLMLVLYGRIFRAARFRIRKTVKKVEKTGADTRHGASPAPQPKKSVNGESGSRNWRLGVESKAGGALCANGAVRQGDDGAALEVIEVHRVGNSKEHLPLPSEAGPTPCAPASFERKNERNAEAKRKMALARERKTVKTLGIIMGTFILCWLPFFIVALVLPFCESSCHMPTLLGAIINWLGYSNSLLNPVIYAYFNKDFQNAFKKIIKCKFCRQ

D(3) dopamine receptor = D(3) dopamine receptor (Homo sapiens, UniProt P35462); assay: Binding affinity to dopamine D3 receptor
[6] = biological target: 5-hydroxytryptamine receptor 7 (Homo sapiens, UniProt P34969); assay: Binding affinity to 5HT7 receptor
Histamine H2 receptor = Histamine H2 receptor (Homo sapiens, UniProt P25021); assay: Binding affinity to histamine H2 receptor
[7] = biological target: 5-hydroxytryptamine receptor 1D (Homo sapiens, UniProt P28221); assay: Binding affinity to 5HT1D receptor
[8] = biological target: Alpha-1A adrenergic receptor (Homo sapiens, UniProt P35348); assay: Binding affinity to alpha 1A adrenergic receptor
[9] = biological target: Delta-type opioid receptor (Homo sapiens, UniProt P41143); assay: Binding affinity to delta opioid receptor
[10] = biological target: Sodium-dependent serotonin transporter (Homo sapiens, UniProt P31645); assay: Binding affinity to serotonin uptake transporter
Sequence of Sodium-dependent serotonin transporter (P31645 whole entry): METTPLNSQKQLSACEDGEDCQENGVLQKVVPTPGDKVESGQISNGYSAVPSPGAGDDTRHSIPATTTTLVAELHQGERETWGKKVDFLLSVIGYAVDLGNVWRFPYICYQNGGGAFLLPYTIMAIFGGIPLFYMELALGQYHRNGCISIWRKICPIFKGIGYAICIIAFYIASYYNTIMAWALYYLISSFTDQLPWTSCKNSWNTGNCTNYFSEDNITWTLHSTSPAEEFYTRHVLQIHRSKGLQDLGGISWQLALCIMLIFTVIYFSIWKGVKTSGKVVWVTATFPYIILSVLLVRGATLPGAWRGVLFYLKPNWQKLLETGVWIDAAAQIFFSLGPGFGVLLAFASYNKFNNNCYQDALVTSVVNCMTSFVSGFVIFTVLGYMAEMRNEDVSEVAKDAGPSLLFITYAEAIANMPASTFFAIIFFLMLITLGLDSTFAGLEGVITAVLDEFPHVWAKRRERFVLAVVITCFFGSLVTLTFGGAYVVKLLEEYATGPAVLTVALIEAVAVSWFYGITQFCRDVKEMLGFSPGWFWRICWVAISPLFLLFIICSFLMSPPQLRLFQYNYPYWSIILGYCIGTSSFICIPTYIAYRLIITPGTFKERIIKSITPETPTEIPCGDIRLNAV

[11] = biological target: 5-hydroxytryptamine receptor 5A (Homo sapiens, UniProt P47898); assay: Binding affinity to 5HT5A receptor
[12] = biological target: 5-hydroxytryptamine receptor 1B (Homo sapiens, UniProt P28222); assay: Binding affinity to 5HT1B receptor
Sequence of 5-hydroxytryptamine receptor 1B (P28222 whole entry): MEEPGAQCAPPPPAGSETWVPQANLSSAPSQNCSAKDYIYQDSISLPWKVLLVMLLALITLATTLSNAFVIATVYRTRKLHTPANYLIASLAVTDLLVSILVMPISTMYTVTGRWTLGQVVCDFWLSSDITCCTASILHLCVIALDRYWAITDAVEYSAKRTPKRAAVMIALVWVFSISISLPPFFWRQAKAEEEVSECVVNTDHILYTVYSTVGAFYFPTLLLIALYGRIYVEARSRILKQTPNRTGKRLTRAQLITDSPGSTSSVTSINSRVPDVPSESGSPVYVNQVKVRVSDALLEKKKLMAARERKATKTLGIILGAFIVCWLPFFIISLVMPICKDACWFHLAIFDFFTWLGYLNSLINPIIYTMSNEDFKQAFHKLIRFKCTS

D(2) dopamine receptor = D(2) dopamine receptor (Homo sapiens, UniProt P14416); assay: Binding affinity to dopamine D2 receptor
D(1A) dopamine receptor = D(1A) dopamine receptor (Homo sapiens, UniProt P21728); assay: Binding affinity to dopamine D1 receptor
[13] = biological target: 5-hydroxytryptamine receptor 3A (Homo sapiens, UniProt P46098); assay: Binding affinity to 5HT3 receptor
[14] = biological target: 5-hydroxytryptamine receptor 1E (Homo sapiens, UniProt P28566); assay: Binding affinity to 5HT1E receptor
D(1B) dopamine receptor = D(1B) dopamine receptor (Homo sapiens, UniProt P21918); assay: Binding affinity to dopamine D5 receptor
Sequence of D(1B) dopamine receptor (P21918 whole entry): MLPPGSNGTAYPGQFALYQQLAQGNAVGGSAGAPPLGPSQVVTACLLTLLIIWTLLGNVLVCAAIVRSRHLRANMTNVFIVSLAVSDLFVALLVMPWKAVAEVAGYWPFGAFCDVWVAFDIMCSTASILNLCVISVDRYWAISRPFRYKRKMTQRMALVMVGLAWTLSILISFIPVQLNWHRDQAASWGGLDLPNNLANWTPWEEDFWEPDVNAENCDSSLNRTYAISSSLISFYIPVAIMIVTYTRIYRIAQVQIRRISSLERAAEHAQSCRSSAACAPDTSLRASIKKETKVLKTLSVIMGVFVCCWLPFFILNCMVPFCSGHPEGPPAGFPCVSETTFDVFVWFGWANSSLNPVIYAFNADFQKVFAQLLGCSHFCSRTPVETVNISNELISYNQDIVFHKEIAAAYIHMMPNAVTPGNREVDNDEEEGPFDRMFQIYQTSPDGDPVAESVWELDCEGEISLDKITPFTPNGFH

[15] = biological target: Muscarinic acetylcholine receptor M1 (Homo sapiens, UniProt P11229); assay: Binding affinity to muscarinic M1 receptor
[16] = biological target: Muscarinic acetylcholine receptor M2 (Homo sapiens, UniProt P08172); assay: Binding affinity to muscarinic M2 receptor
[17] = biological target: Muscarinic acetylcholine receptor M3 (Homo sapiens, UniProt P20309); assay: Binding affinity to muscarinic M3 receptor
[18] = biological target: Muscarinic acetylcholine receptor M4 (Homo sapiens, UniProt P08173); assay: Binding affinity to muscarinic M4 receptor
[19] = biological target: Muscarinic acetylcholine receptor M5 (Homo sapiens, UniProt P08912); assay: Binding affinity to muscarinic M5 receptor
Sequence of Muscarinic acetylcholine receptor M5 (P08912 whole entry): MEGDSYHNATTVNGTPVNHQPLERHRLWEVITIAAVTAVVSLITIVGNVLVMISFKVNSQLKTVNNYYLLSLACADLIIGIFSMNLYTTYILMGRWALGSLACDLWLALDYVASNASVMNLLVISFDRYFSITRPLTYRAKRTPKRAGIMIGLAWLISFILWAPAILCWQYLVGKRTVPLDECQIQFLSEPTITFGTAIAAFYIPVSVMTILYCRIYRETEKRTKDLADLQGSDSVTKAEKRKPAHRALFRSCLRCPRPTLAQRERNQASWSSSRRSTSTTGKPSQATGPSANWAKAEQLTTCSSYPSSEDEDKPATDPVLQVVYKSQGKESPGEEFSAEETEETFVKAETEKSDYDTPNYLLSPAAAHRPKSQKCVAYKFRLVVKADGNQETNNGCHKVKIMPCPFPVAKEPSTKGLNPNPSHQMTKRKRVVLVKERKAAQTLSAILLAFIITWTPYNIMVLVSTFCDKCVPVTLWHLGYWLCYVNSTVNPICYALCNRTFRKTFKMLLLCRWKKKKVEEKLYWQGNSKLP

Histamine H3 receptor = Histamine H3 receptor (Homo sapiens, UniProt Q9Y5N1); assay: Binding affinity to histamine H3 receptor
Sequence of Histamine H3 receptor (Q9Y5N1 whole entry): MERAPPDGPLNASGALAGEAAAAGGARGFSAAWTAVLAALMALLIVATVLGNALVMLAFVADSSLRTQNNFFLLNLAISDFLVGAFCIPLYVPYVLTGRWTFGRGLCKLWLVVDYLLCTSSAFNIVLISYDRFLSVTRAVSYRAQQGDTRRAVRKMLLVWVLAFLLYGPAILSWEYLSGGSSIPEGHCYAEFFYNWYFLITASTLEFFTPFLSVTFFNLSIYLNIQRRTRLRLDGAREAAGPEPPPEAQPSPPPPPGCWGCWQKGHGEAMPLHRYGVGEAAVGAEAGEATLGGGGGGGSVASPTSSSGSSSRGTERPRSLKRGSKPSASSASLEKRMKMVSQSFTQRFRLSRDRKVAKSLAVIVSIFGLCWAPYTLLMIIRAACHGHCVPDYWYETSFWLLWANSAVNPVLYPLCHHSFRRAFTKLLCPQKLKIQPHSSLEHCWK

[20] = biological target: Sodium-dependent dopamine transporter (Homo sapiens, UniProt Q01959); assay: Binding affinity to dopamine uptake transporter
Sequence of Sodium-dependent dopamine transporter (Q01959 whole entry): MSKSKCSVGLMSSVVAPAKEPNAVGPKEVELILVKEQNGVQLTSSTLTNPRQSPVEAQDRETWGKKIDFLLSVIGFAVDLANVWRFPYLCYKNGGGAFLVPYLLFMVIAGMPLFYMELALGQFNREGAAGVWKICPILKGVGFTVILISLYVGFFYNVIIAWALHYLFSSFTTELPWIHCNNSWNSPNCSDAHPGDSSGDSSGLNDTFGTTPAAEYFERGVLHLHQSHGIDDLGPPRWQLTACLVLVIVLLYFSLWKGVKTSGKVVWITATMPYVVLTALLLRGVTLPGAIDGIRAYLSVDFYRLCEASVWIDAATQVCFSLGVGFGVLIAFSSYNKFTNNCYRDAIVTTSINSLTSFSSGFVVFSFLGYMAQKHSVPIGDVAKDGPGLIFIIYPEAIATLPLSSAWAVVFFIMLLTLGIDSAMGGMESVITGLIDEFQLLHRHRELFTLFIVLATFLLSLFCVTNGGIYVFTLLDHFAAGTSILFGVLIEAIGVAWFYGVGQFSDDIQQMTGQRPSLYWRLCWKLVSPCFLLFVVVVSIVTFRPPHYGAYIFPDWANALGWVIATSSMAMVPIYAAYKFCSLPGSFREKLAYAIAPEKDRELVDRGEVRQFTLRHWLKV

[21] = biological target: T1, 5-hydroxytryptamine receptor 2A (Homo sapiens, UniProt P28223); assay: Binding affinity to human 5HT2A receptor expressed in human A549 cells; assay type: cell-based; conditions: for Bmax: tested as the 3H-labelled form
T1 sequence (P28223 whole entry): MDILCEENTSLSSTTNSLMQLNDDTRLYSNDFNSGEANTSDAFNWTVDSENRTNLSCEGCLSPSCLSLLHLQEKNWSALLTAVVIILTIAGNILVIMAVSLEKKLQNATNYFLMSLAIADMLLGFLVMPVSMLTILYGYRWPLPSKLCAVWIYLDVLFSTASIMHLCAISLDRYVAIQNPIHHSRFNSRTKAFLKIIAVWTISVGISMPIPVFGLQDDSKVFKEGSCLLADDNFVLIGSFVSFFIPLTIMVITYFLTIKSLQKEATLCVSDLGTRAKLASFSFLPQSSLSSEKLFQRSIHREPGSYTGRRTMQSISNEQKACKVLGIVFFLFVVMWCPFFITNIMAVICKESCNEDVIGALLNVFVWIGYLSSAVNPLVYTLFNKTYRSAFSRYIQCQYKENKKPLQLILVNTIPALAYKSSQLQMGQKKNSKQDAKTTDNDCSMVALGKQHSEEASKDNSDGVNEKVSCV
Outline: (§1)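 Incubated 60 min at 25 °C in 50 mM Tris, 4 mM MgCl2, pH 7.4, with 1% BSA. Nonspecific defined by 10 μM cinanserin; filtration and scintillation counting.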

[22] = biological target: T1, 5-hydroxytryptamine receptor 2A; assay: Binding affinity to human 5HT2A receptor expressed in human HEK293 cells; assay type: cell-based; conditions: for Bmax: tested as the 3H-labelled form; outline: as §1
[23] = biological target: T1, 5-hydroxytryptamine receptor 2A; assay: Displacement of [3H]ketanserin from human 5HT2A receptor expressed in human A549 cells; assay type: cell-based
[24] = biological target: T1, 5-hydroxytryptamine receptor 2A; assay: Displacement of [3H]INBMeO from human 5HT2A receptor expressed in human A549 cells; assay type: cell-based
[25] = biological target: T1, 5-hydroxytryptamine receptor 2A; assay: Displacement of [3H]ketanserin from human 5HT2A receptor expressed in human HEK293 cells; assay type: cell-based
[26] = biological target: T1, 5-hydroxytryptamine receptor 2A; assay: Displacement of [3H]INBMeO from human 5HT2A receptor expressed in human HEK293 cells; assay type: cell-based

Sequence of 5-hydroxytryptamine receptor 2C (P28335 whole entry): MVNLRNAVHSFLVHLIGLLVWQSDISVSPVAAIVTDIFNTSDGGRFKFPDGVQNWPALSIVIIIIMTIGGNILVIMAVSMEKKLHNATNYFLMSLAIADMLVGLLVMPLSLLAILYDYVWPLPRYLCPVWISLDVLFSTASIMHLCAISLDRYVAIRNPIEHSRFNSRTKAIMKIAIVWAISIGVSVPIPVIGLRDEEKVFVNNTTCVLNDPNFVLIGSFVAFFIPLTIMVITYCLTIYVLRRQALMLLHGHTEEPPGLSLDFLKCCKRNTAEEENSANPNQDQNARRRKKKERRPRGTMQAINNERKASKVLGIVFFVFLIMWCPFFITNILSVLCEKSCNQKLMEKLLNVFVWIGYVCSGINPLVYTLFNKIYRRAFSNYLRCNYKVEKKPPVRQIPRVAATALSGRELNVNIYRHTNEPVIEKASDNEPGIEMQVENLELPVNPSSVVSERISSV

`[3H]C([3H])([3H])Oc1cc(I)c(OC)cc1CCNCc1ccccc1OC([3H])([3H])[3H]` showed a Ki [1] of 2 nM, a Ki [2] of 73 nM and a Ki (Mu-type opioid receptor) of 82 nM. The Ki (Histamine H1 receptor) was 189 nM, the Ki [3] was 231 nM and the Ki [4] was 288 nM. The Ki [5] was > 500 nM, the Ki (D(3) dopamine receptor) was > 500 nM and the Ki [6] was > 500 nM. The Ki (Histamine H2 receptor) was > 500 nM, the Ki [7] was > 500 nM and the Ki [8] was > 500 nM. For the same compound, the Ki [9] was > 500 nM, the Ki [10] was > 500 nM and the Ki [11] was > 500 nM. For the same compound, the Ki [12] was > 500 nM, the Ki (D(2) dopamine receptor) was > 500 nM and the Ki (D(1A) dopamine receptor) was > 500 nM. For the same compound, the Ki [13] was > 500 nM, the Ki [14] was > 500 nM and the Ki (D(1B) dopamine receptor) was > 500 nM. For the same compound, the Ki [15] was > 500 nM, the Ki [16] was > 500 nM and the Ki [17] was > 500 nM. For the same compound, the Ki [18] was > 500 nM, the Ki [19] was > 500 nM and the Ki (Histamine H3 receptor) was > 500 nM. The Ki [20] was > 500 nM, the Kd [21] was 0.097 nM and the Kd [22] was 0.15 nM.

`O=C(c1ccc(F)cc1)C1CCN(CCn2c(=O)[nH]c3ccccc3c2=O)CC1` gave a Bmax [21] of 890 fmol/mg and a Bmax [22] of 3260 fmol/mg.

With `COc1cc(CCNCc2ccccc2OC)c(OC)cc1I` the Bmax [21] was 480 fmol/mg and the Bmax [22] was 2210 fmol/mg.

Compound `CN(C)CCCSc1ccccc1NC(=O)/C=C/c1ccccc1` [CINANSERIN] has a Ki [23] of 17 nM, a Ki [24] of 24 nM and a Ki [25] of 13 nM. It also gave a Ki [26] of 22 nM.
